Calls of active or inactive are those of the source. The calls are words filed in the database; no cut-off is given here. Starred links: 1 amine or outer side, 2 acyl side, 3 side chain; linkers in the order of their positions; H or OH if unused. Positions of bridges follow the written chain, without caps; N, C: chain ends. Non-standard residues stand in square brackets, D forms with d. Residues, ends and D or L forms follow the SMILES beside them. *: point of attachment. hTyr(3S-OH,4S-OH,3'-OSO3H) = N[C@H](C(=O)O)[C@H](O)[C@@H](O)c1ccc(O)c(OS(=O)(=O)O)c1; Orn(4R-OH,5R-OH) = O=C([C@H](C[C@@H](O)[C@@H](O)N[*:3])N[*:1])[*:2]; Pro(3S-OH,4S-Me) = C[C@H]1CN[C@H](C(=O)O)[C@H]1O; X1 = CCCCCOc1ccc(-c2cc(-c3ccc(C(=O)*)cc3)no2)cc1; Gln(3R-OH) = NC(=O)C[C@@H](O)[C@H](N)C(=O)O; Hyp = O=C(O)[C@@H]1C[C@@H](O)CN1
Columns and labels:
Aspergillus fumigatus [1] = test: Antifungal activity against Aspergillus fumigatus 293 by broth-microdilution; type: functional; conditions: read-out: MEC
How it was run: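 Broth microdilution following CLSI (NCCLS) approved standard M38-A. Amphotericin B read as MIC; micafungin read as minimum effective concentration.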

Aspergillus fumigatus [2] = test: Antifungal activity against Aspergillus fumigatus 293 infected in neutropenic BALB/c mouse assessed as mouse survival at 20 mg/kg, ip administered as single dose 24 hrs before infection measured after 7 days relative to untreated control; type: functional; conditions: route intraperitoneal
How it was run: (§1)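 Female BALB/c mice, 8 weeks old, 18-22 g. Neutropenia by cyclophosphamide 150 mg/kg i.p. on days −4, −1 and +3, plus cortisone acetate 250 mg/kg i.p. on day −1. Under isoflurane, 2.5 × 10^6 conidia given intranasally. Drug diluted in D5W, given once i.p. 24 h pre-infection; D5W controls; n = 20/group. Morbidity monitored 7 days; log-rank test.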

Aspergillus fumigatus [3] = test: Antifungal activity against Aspergillus fumigatus 293 infected in neutropenic BALB/c mouse assessed as mouse survival at 5 mg/kg, ip administered as single dose 24 hrs prior to infection measured after 7 days relative to untreated control; type: functional; conditions: route intraperitoneal; how it was run: as §1
Aspergillus fumigatus [4] = test: Antifungal activity against Aspergillus fumigatus 293 infected in neutropenic BALB/c mouse lung assessed as log reduction in fungal burden at 20 mg/kg, ip administered as single dose 24 hrs before infection; type: functional; conditions: route intraperitoneal
How it was run: (§2)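 Same neutropenic BALB/c intranasal-challenge model; single i.p. dose in D5W given 24 h pre-infection; D5W controls. Lungs from 10-20 mice/group taken at day +7, or earlier at moribund euthanasia. A. fumigatus DNA quantified by real-time PCR as conidial equivalents; reduction expressed as log10 of median versus control.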

Aspergillus fumigatus [5] = test: Antifungal activity against Aspergillus fumigatus 293 by Etest; type: functional
How it was run: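 Susceptibility of A. fumigatus 293 by Etest. Amphotericin B read as MIC; micafungin read as minimum effective concentration.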

Aspergillus fumigatus [6] = test: Antifungal activity against Aspergillus fumigatus 293 infected in neutropenic BALB/c mouse lung assessed as swollen dysmorphic hyphal clusters at 10 mg/kg, ip administered as single dose 24 hrs before infection by light microscopy; type: functional, organism-based; design: dose 10 mg/kg
How it was run: (§3)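 Repeat experiments in the neutropenic intranasal-challenge model, five mice per dose, single i.p. dose 24 h pre-infection. Day +7 lungs fixed in 10% formaldehyde and stained with Grocott methenamine silver. Hyphal morphology and density assessed by light microscopy at ×100 and ×400.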

Aspergillus fumigatus [7] = test: Antifungal activity against Aspergillus fumigatus 293 infected in neutropenic BALB/c mouse lung assessed as log reduction in fungal burden at 5 mg/kg, ip administered as single dose 24 hrs before infection; type: functional; conditions: route intraperitoneal; how it was run: as §2
Aspergillus fumigatus [8] = test: Antifungal activity against Aspergillus fumigatus 293 infected in neutropenic BALB/c mouse lung assessed as log reduction in fungal burden at 10 mg/kg, ip administered as single dose 24 hrs before infection; type: functional; conditions: route intraperitoneal; how it was run: as §2
Aspergillus fumigatus [9] = test: Antifungal activity against Aspergillus fumigatus 293 infected in neutropenic BALB/c mouse lung assessed as swollen dysmorphic hyphal clusters at 20 mg/kg, ip administered as single dose 24 hrs before infection by light microscopy; type: functional, organism-based; design: dose 20 mg/kg; how it was run: as §3

Row | Structure (SMILES) | minimal effective concentration (Aspergillus fumigatus [1]) | Activity (Aspergillus fumigatus [2]) | Activity (Aspergillus fumigatus [3]) | FC (Aspergillus fumigatus [4]) | MEC (Aspergillus fumigatus [5]) | Activity (Aspergillus fumigatus [6]) | FC (Aspergillus fumigatus [7]) | FC (Aspergillus fumigatus [8]) | Activity (Aspergillus fumigatus [9])
1 | C[C@@H]1[C@H](O)[C@@H](C)/C=C/C=C/C=C/C=C/C=C/C=C/C=C/[C@H](O[C@@H]2O[C@H](C)[C@@H](O)[C@H](N)[C@@H]2O)C[C@@H]2O[C@](O)(C[C@@H](O)C[C@@H](O)[C@H](O)CC[C@@H](O)C[C@@H](O)CC(=O)O[C@H]1C)C[C@H](O)[C@H]2C(=O)O [AMPHOTERICIN B] | 0.25 µg/mL |  |  |  |  |  |  |  | 
2 | CCCCCOc1ccc(-c2cc(-c3ccc(C(=O)N[C@H]4C[C@@H](O)[C@@H](O)NC(=O)[C@@H]5[C@@H](O)[C@@H](C)CN5C(=O)[C@H]([C@H](O)CC(N)=O)NC(=O)[C@H]([C@H](O)[C@@H](O)c5ccc(O)c(OS(=O)(=O)O)c5)NC(=O)[C@@H]5C[C@@H](O)CN5C(=O)[C@H]([C@@H](C)O)NC4=O)cc3)no2)cc1 [MICAFUNGIN] (X1-[Orn(4R-OH,5R-OH)]T[Hyp][hTyr(3S-OH,4S-OH,3'-OSO3H)][Gln(3R-OH)][Pro(3S-OH,4S-Me)]; lactam 1-C) | 0.25 µg/mL | 55% | 55% | 0.7 | 0.25 µg/mL | Active | 1.3 | 1.3 | Active
